Compounds with a hit are over-represented: about 3.1% of the library has one in this group of screens.
Bfl-1 A1 inh: caspase 3/7 activation in MEF A1-2A-BIM cells, primary screen, A1 inhibitor project, cell-based, luminescence, HTS | caspase activation, % (test concentration not listed) | 330,000 tested, 0.066% active | Caspase-Glo 3/7 luminescence, 3 h; percent of clofoctol response, vehicle zero | AID 2462, 2010;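 active = over half of replicate activation scores above 10%, or exactly half above 10 with the replicate mean above 10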
Beta apoptosis: inhibitors of cytokine-induced beta cell apoptosis, primary screen, luminescence; INS-1E cytokine-induced death, ATP luminescence, 48 h; percent of positive-control rescue, neutral wells zero; protection from apoptosis, % (no concentration beside the values); 300,000 tested, 0.8% active; AID 435005, 2010;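 active = Every replicate reaches about 75%, or at least half do and their mean reaches it too, limit read from the data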;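 also: 0% = cytokine-treated negative control wells and 100% = positive control rescue; higher means more ATP so stronger rescue from cytokine killing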
Calb FLC: C. albicans growth inhibition with fluconazole, primary screen, CaCi-2 strain, Alamar Blue fluorescence | C. albicans CaCi-2 + fluconazole, 48 h | growth inhibition, % (no concentration beside the values) | 300,000 tested, 0.57% active | AID 1979, 2009;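 active = growth inhibition above about 58% in most replicates, limit read from the data, passing the limit was not always enough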;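 also: all wells also contain fluconazole at 8 µg/ml as a sub-toxic cotreatment; 0% = median of DMSO wells and 100% = median of geldanamycin control wells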
TAG inh: inhibitors of triacylglycerol accumulation, primary screen, cell-based, uHTS, fluorescence, H9c2 | AID 651582, 2012 | H9c2 cells, Nile Red lipid (TAG) fluorescence; cells loaded with 200 µM oleic acid | inhibition, % at 12.5 µM | 230,000 tested, 0.66% active;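 active = pattern-corrected inhibition of lipid staining of at least 50% with the nuclear-stain viability signal not falling by more than 50%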;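 also: 0% = DMSO wells and 100% = triacsin C control wells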
T cruzi inh: inhibitors of intracellular T. cruzi growth, primary screen, luminescence, NIH3T3 host cells. T. cruzi beta-gal in NIH3T3, 90 h. inhibition, % (concentration not given with the values). AID 1885, 2009. 300,000 tested, 1.4% active;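 active = mean inhibition across valid replicates above about 55%, limit read from the data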;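 also: signal also drops with host cell toxicity which is not excluded here; 0% = plate median of DMSO wells and 100% = zero luminescence signal; higher percent means less beta-gal luminescence so fewer parasites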
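Material: NIH/3T3 host cells with β-galactosidase reporter T. cruzi; Input: 5,000 host fibroblasts per well; Medium: DMEM, 2% fetal bovine serum; Compound: 50 nL DMSO compound solution per well; Schedule: 3 h host attachment, then at least 90 h co-culture; Detection: luminescent β-galactosidase signal after 60 min lysis.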
CSC inhib: cancer stem cell viability inhibitors, primary screen, luminescence; cancer stem cell-like cells viability; inhibition, % at 7.5 µM; 300,000 tested, 1.1% active; AID 2717, 2010; in the data active = inhibition above about 75%; tested in HMLE shEcad cells
The depositor's hits bear a star; u = inconclusive; x = no result shown.

SMILES | Bfl-1 A1 inh | Beta apoptosis | Calb FLC | TAG inh | T cruzi inh | CSC inhib
COc1ccc(N2CCN(c3ncccc3C#N)CC2)cc1 | 0 | 1 | 13 | x | -4 | x
O=C(NCCCn1ccnc1)c1ccc(N2CCCCCC2)c([N+](=O)[O-])c1 | 1 | 95* | 12 | x | 16 | 60
CCOc1ccc(NC(=O)CSc2ccccc2N)cc1 | u | -1 | -10 | -10 | 1 | 2
COc1ccc2c(c1)C(=O)N1[C@H]3c4cc(Br)ccc4OC[C@@H]3[C@H](c3ccccc3)[C@]1(C)C(=O)N2 | 0 | 9 | x | 20 | x | -13
CN(C)S(=O)(=O)c1ccc(NC(=O)N2CCN(c3cccc(C(F)(F)F)c3)CC2)cc1 | 0 | 42 | 0 | -12 | 55* | -4
COc1ccccc1N(CC1CO1)S(=O)(=O)c1ccc(C)cc1 (stereo unspecified) | 0 | -7 | -3 | x | -11 | -16
CN(Cc1ccc(OC(F)F)cc1)C(=O)c1cccc(S(=O)(=O)N2CCN(c3ccccc3)CC2)c1 | x | x | x | -21 | x | x
Cc1cc2nc(-c3ccc[nH]c3=O)[nH]c2cc1C | -10 | 78* | 38 | x | 2 | 64
CC(=O)Nc1ccc(S(=O)(=O)NC2=C(N3CCN(c4ccc(F)cc4)CC3)C(=O)c3ccccc3C2=O)cc1 | 0 | 85* | 12 | x | -23 | 39
CC1Cc2ccccc2N1C(=O)CNCCCN(C)C (stereo unspecified) | 0 | -4 | -3 | x | 15 | -9
Cc1cc(C)c2ccc(N)nc2c1O | -1 | 34 | 107* | -12 | 17 | 25
CCC(C)(C)n1nnnc1C(c1ccc(C)cc1)N(Cc1ccco1)Cc1cccs1 (stereo unspecified) | 1 | 14 | 1 | -99 | 55* | 33
CCOc1ccc(C(=O)c2ccccc2C(=O)O)cc1OCC | 0 | -7 | -3 | 20 | -7 | -19
COc1cccc(-n2cnnc2SCC(=O)NC2CC2)c1 | 0 | -4 | x | 3 | x | 15
O=C(N/N=C/c1ccc(-c2ccc(Br)cc2)o1)c1ccc2c(c1)OCO2 | 0 | 4 | 7 | -2 | 74* | 8
CC(NC(=O)CN1CCN(CC(=O)Nc2ccccc2Cl)CC1)c1ccc(Br)cc1 (stereo unspecified) | x | x | x | 6 | x | x
COc1ccc(CN2CCN(Cc3csc(C(C)=O)c3)CC2CCO)c(C)c1C (stereo unspecified) | 0 | 2 | -3 | -24 | 55* | 32
CN(C)C(=O)CN1C(=O)NC2(CCCc3ccccc32)C1=O (stereo unspecified) | 2 | 3 | 11 | 5 | -10 | 2
Cc1cccc(N2CCN(Cc3ccc([N+](=O)[O-])o3)CC2)c1C | 0 | -5 | -8 | -2 | 58* | -5
O=C1C(=O)c2ccc(-c3ccccc3)cc2-c2ccccc21 | 3 | 98* | 34 | x | u | 131*
COc1ccc(CN2CCCC(CNC(=O)c3ccc(F)cc3)C2)c(F)c1 (stereo unspecified) | -1 | -6 | -17 | x | 36 | 9
CC(=O)NCCC(=O)Nc1sc2c(c1-c1nc3ccccc3[nH]1)CCCC2 | 1 | 10 | -3 | x | -2 | -20
OC(COc1ccc2ccccc2c1Br)Cn1ccnc1 (stereo unspecified) | 4 | -1 | 8 | x | 63* | -9
COc1cc(C(=O)NC2CCCCC2)ccc1OCc1ccc(Cl)cc1Cl | -1 | -1 | -22 | 4 | 33 | 7
O=C(Nc1ccccc1C(=O)Nc1nnc(C(F)(F)F)s1)c1ccccc1 | 0 | 12 | -13 | -8 | 59* | 195*
SMILES | Bfl-1 A1 inh | Beta apoptosis | Calb FLC | TAG inh | T cruzi inh | CSC inhib
CC(=O)N1CCN(c2ccc(Oc3ccc([N+](=O)[O-])c(C(F)(F)F)c3)cc2)CC1 | 0 | 95* | -15 | x | 13 | -4
COc1cc(C)ccc1OCCCCNCc1ccccc1 | 1 | 6 | -5 | 0 | 26 | -19
COc1cccc(NC(=O)CSc2nc3c(sc4ccccc43)c(=O)n2CCN(C)C)c1 | 1 | -17 | -2 | -3 | -11 | 2
CS(=O)(=O)c1ccc(C(=O)OCC(=O)NCc2cccs2)cc1[N+](=O)[O-] | 1 | 13 | x | 51* | x | x
C/C(Cn1cnc([N+](=O)[O-])n1)=N\NC(=O)c1cccc(F)c1 | 1 | -1 | -6 | -23 | 63* | 4
CCc1cc(=O)oc2cc(C)cc(OCC(=O)NC3CCN(Cc4ccccc4)CC3)c12 | 3 | 10 | -1 | x | 39 | -13
Cc1ccc(C)c(S(=O)(=O)N2CCN(C(=O)CN3C(=O)C4CC=CCC4C3=O)CC2)c1 (stereo unspecified) | x | x | x | 11 | x | x
CC[C@]12c3[nH]c4ccc(Cl)cc4c3CCN1C(=O)[C@@H](CC(=O)NC/C=C(\C)CCC=C(C)C)C[C@@H]2C(=O)N1CCN(C(=O)c2ccco2)CC1 | x | x | x | 16 | x | x
S=C(NCCN(C1CCCCC1)C1CCCC1)Nc1cccc(Cl)c1 | 1 | 12 | 9 | x | 32 | 34
O=c1c(Br)ccc(Br)cc1Br | x | x | x | 99* | x | x
CN1CCC(Oc2ccccc2Sc2ccc(C(F)(F)F)cc2)CC1 | 0 | 18 | 0 | x | 37 | 75*
Cc1ccc(OCC(=O)O)c(-n2nc3ccccc3n2)c1 | 2 | -24 | 7 | 14 | -3 | -11
CC(NCC(O)COCCC12CC3CC(CC(C3)C1)C2)c1ccccc1 (stereo unspecified) | 0 | 88* | 19 | x | 60* | 105*
COc1ccc(C(=O)NC(=S)NNC(=O)c2cnccn2)cc1OC | 0 | 82* | 16 | x | -5 | 38
Cc1ccc(-c2nnc3n2N=C(c2ccc(Br)cc2)CS3)cc1 | -1 | 6 | 12 | x | 31 | 15
CCC(=O)N(C1=C(NC(C)C)C(=O)c2ccccc2C1=O)C(C)C | 1 | -3 | 31 | x | -8 | -1
O=C(CCC(=O)Nc1ccccc1Cl)NNS(=O)(=O)c1ccc(Cl)cc1 | 1 | -6 | 111* | 12 | x | -6
Cc1nc(C)n(C(C)CNS(=O)(=O)c2ccc(C)c(C)c2)n1 (stereo unspecified) | 0 | -3 | -8 | x | -3 | 9
COc1ccc(NC(=O)CSc2nc(N)cc(N)n2)cc1S(=O)(=O)N1CCCCC1 | -1 | -1 | x | -15 | x | -8
CN1CCN(Cc2cc(COCc3ccccc3)c3cccnc3c2O)CC1 | 0 | -2 | 109* | 128 | 77* | 1
COC(=O)Nc1ccc(OCC(=O)N2CCOCC2)cc1 | -1 | -8 | 35 | x | -9 | -4
CC(C)N(CC(=O)Nc1ccc(Cl)cc1C(F)(F)F)C(=O)CCl | 1 | -6 | -15 | 29 | 83* | -6
O=C(c1ccccc1)c1ccc[nH]1 | x | x | x | 5 | x | x
